How the values were obtained:
[1] = test system: epimastigotes of Trypanosoma cruzi (Y strain); test: Activity against epimastigote stage; assay type: cell-based; conditions: CC50/IC50, murine macrophages vs epimastigotes
Outline: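 Y-strain epimastigotes, maintained in LIT + 10% FBS at 26 °C, seeded at 10^5/well with serial dilutions of test compound and 10% alamarBlue. After 3 days (exponential growth), fluorescence was read and dying parasites were confirmed by microscopy. IC50 came from nonlinear regression. CC50 came from the J774A.1 alamarBlue assay, and SI = CC50/IC50.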

[2] = Cytotoxicity on murine cells; assay type: cell-based; conditions: mouse, J774A.1 macrophages
Outline: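 J774A.1 macrophages, maintained in DMEM + 10% FBS at 37 °C and 5% CO2, seeded at 10^4/well and left until fully adherent. Serial dilutions of test compound were then added in RPMI 1640 instead of DMEM, whose colour disturbs alamarBlue fluorescence. After 24 h at 37 °C and 5% CO2, alamarBlue fluorescence was read.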

[3] = test system: amastigote stage of T. cruzi; test: Activity against amastigote stage; assay type: cell-based, Trypanosoma cruzi; conditions: CC50/IC50, murine macrophages vs amastigotes

With `O=C(Cn1ccnc1[N+](=O)[O-])NCc1ccccc1` [BENZ, benznidazole] the “Selectivity index (SI) against epimastigote stage” value [1] was 57.8, the CC50 at 24 h [2] was 399.9 ± 1.4 µM and the “Selectivity index against amastigote stage” value [3] was 149.8.

— publication PMC10276036 (International Journal for Parasitology: Drugs and Drug …, 2023)
